Assay results reported in ChEMBL document CHEMBL1148054, “Chemical and bioactive constituents from Zanthoxylum simulans” (J Nat Prod, 1994).
The source made the active and inactive calls. The calls are words filed in the database; no cut-off is given here.

Experiments:
[1] = system: A-431; assay: Cytotoxicity against human A431 cells; assay type: functional; conditions: read-out: ED50 (the source's name)
In short: (§1)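 Cultured human cancer lines and murine P-388 cells. Complete dose-response data from at least five concentrations of test substance, each tested in duplicate.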

[2] = system: HL-60; assay: Induction of cell differentiation in human HL60 cells assessed as alpha naphthyl esterase activity at 4 uM after 4 days; assay type: functional
In short: (§2)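 HL-60 cells in RPMI 1640 with 5% heat-inactivated calf serum at 37° under 5% CO2. Log-phase cells diluted to 1.2×10^5 cells/ml and preincubated 18 h, then samples added in DMSO (final 0.1%, DMSO controls). Cells scored after 4 days.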

[3] = system: LNCaP; assay: Cytotoxicity against human LNCAP cells; assay type: functional; conditions: read-out: ED50; in short: as §1
[4] = system: HL-60; assay: Induction of terminal cell differentiation in human HL60 cells at 8.1 uM after 4 days by NBT reduction assay; assay type: functional
In short: (§3)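 Log-phase HL-60 cells (RPMI 1640, 5% heat-inactivated calf serum, 37°, 5% CO2) were diluted to 1.2×10^5 cells/ml, preincubated 18 h, then treated 4 days with samples in DMSO (final 0.1%; DMSO controls). 10^6 cells were mixed 1:1 with fresh PBS holding 2 mg/ml NBT and 5 μg/ml TPA, 1 h at 37°. Formazan-positive cells were counted microscopically as % NBT-positive.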

[5] = Cytotoxicity against human multidrug-resistant KBV1 cells in absence of vinblastine; assay type: functional; conditions: KB-V1, read-out: ED50 (the source's name); in short: as §1
[6] = system: HL-60; assay: Induction of terminal cell differentiation in human HL60 cells at 4 uM after 4 days by NBT reduction assay; assay type: functional; in short: as §3
[7] = system: Lu1; assay: Cytotoxicity against human Lu1 cells; assay type: functional; conditions: read-out: ED50 (the source's name); in short: as §1
[8] = system: HL-60; assay: Induction of cell differentiation in human HL60 cells assessed as alpha naphthyl esterase activity at 8.1 uM after 4 days; assay type: functional; in short: as §2
[9] = system: HL-60; assay: Cytotoxicity against human HL60 cells at 64.6 uM by naphthol AS-D chloroacetate esterase activity; assay type: cell-based; conditions: hl-60, 64.6 µM
In short: (§4)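 After 4-day treatment of HL-60 cells (samples in DMSO, final 0.1%), cells stained cytochemically for α-naphthyl acetate esterase or naphthol AS-D chloroacetate esterase.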

[10] = system: HL-60; assay: Induction of terminal cell differentiation in human HL60 cells assessed as cell viability at 32.3 uM by trypan blue exclusion method; assay type: functional; conditions: read-out: Activity
In short: (§5)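 HL-60 cells preincubated 18 h at 1.2×10^5 cells/ml, then exposed 4 days to samples in DMSO (final 0.1%). Viability by trypan blue exclusion: viable/(viable+dead)×100. Cell counts also taken after 4 days.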

[11] = system: HL-60; assay: Induction of terminal cell differentiation in human HL60 cells assessed as cell viability at 64.6 uM by trypan blue exclusion method; assay type: functional; conditions: read-out: Activity; in short: as §5
[12] = system: HL-60; assay: Induction of terminal cell differentiation in human HL60 cells assessed as naphthol AS-D chloroacetate esterase activity at 16.2 uM after 4 days; assay type: functional
In short: (§6)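 HL-60 cells were grown in RPMI 1640 with 5% heat-inactivated calf serum at 37°, 5% CO2. They were diluted to 1.2×10^5 cells/ml, preincubated 18 h, then exposed 4 days to DMSO-dissolved samples (final DMSO 0.1%, matched vehicle controls). Specific esterase (naphthol AS-D chloroacetate) was scored cytochemically with a commercial kit as the percentage of differentiated cells.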

[13] = system: HL-60; assay: Induction of terminal cell differentiation in human HL60 cells assessed as inhibition of [3H]thymidine incorporation at 8.1 uM after 4 days by liquid scintillation; assay type: functional; set-up: scale not given: the % may be the effect or the level left
In short: (§7)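 HL-60 cells were kept in RPMI 1640 with 5% heat-inactivated calf serum and penicillin/streptomycin at 37° under 5% CO2. Log-phase cells were diluted to 1.2×10^5 cells/ml and preincubated 18 h. Samples were added in DMSO (final 0.1%; vehicle controls matched) for 4 days. Aliquots then got 0.5 μCi/ml [3H]thymidine for 16 h more, were harvested and scintillation-counted. % incorporation per 10^6 cells = sample DPM / DMSO-control DPM.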

[14] = system: HL-60; assay: Induction of cell differentiation in human HL60 cells assessed as alpha naphthyl esterase activity at 16.2 uM after 4 days; assay type: functional; in short: as §2
[15] = system: HL-60; assay: Induction of terminal cell differentiation in human HL60 cells assessed as naphthol AS-D chloroacetate esterase activity at 8.1 uM after 4 days; assay type: functional; in short: as §6
[16] = system: HL-60; assay: Induction of terminal cell differentiation in human HL60 cells assessed as naphthol AS-D chloroacetate esterase activity at 4 uM after 4 days; assay type: functional; in short: as §6
[17] = system: Platelet; assay: Antiplatelet activity against rabbit platelet assessed as inhibition of platelet activating factor-induced platelet aggregation at 100 ug/ml; assay type: functional; conditions: Oryctolagus cuniculus
[18] = system: HL-60; assay: Induction of terminal cell differentiation in human HL60 cells assessed as cell viability at 8.1 uM by trypan blue exclusion method; assay type: functional; conditions: read-out: Activity; in short: as §5
[19] = Cytotoxicity against human BC1 cells; assay type: functional; conditions: read-out: ED50 (the source's name); in short: as §1
[20] = system: HL-60; assay: Induction of terminal cell differentiation in human HL60 cells assessed as inhibition of [3H]thymidine incorporation at 16.2 uM after 4 days by liquid scintillation; assay type: functional; set-up: scale not given: the % may be the effect or the level left; in short: as §7
[21] = system: SK-MEL; assay: Cytotoxicity against human SK-MEL cells; assay type: functional; conditions: read-out: ED50 (the source's name); in short: as §1
[22] = system: HL-60; assay: Induction of terminal cell differentiation in human HL60 cells assessed as cell viability at 4 uM by trypan blue exclusion method; assay type: functional; conditions: read-out: Activity; in short: as §5
[23] = system: HT-1080; assay: Cytotoxicity against human HT1080 cells; assay type: functional; conditions: read-out: ED50 (the source's name); in short: as §1
[24] = system: KB; assay: Cytotoxicity against human KB cells; assay type: functional; conditions: read-out: ED50 (the source's name); in short: as §1
[25] = system: HL-60; assay: Induction of terminal cell differentiation in human HL60 cells assessed as inhibition of [3H]thymidine incorporation at 4 uM after 4 days by liquid scintillation; assay type: functional; set-up: scale not given: the % may be the effect or the level left; in short: as §7
[26] = system: HL-60; assay: Cytotoxicity against human HL60 cells at 64.6 uM by alpha naphthyl esterase activity assay; assay type: cell-based; conditions: hl-60, 64.6 µM; in short: as §4
[27] = system: HL-60; assay: Induction of terminal cell differentiation in human HL60 cells at 32.3 uM after 4 days by NBT reduction assay; assay type: functional; in short: as §3
[28] = system: P388; assay: Cytotoxicity against mouse P388 cells; assay type: functional; conditions: read-out: ED50 (the source's name); in short: as §1
[29] = system: HL-60; assay: Induction of terminal cell differentiation in human HL60 cells assessed as inhibition of [3H]thymidine incorporation at 32.3 uM after 4 days by liquid scintillation; assay type: functional; set-up: scale not given: the % may be the effect or the level left; in short: as §7
[30] = system: HL-60; assay: Induction of terminal cell differentiation in human HL60 cells at 16.2 uM after 4 days by NBT reduction assay; assay type: functional; in short: as §3
[31] = system: Platelet; assay: Antiplatelet activity against rabbit platelet assessed as inhibition of collagen-induced platelet aggregation at 100 ug/ml; assay type: functional; conditions: Oryctolagus cuniculus
[32] = system: Col2; assay: Cytotoxicity against human Col2 cells; assay type: functional; conditions: read-out: ED50 (the source's name); in short: as §1
[33] = system: HL-60; assay: Cytotoxicity against human HL60 cells by [3H]thymidine incorporation assay; assay type: cell-based
In short: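 After 4-day sample treatment, 100 μl of HL-60 cells pulsed with 0.5 μCi/ml [3H]thymidine (65 Ci/mmol) for 16 h. Cells harvested and counted by liquid scintillation. Incorporation per 10^6 cells given as sample DPM divided by DMSO-control DPM.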

[34] = system: HL-60; assay: Cytotoxicity against human HL60 cells at 64.6 uM by NBT reduction assay; assay type: cell-based; conditions: hl-60, 64.6 µM; in short: as §2
[35] = system: HL-60; assay: Induction of terminal cell differentiation in human HL60 cells assessed as naphthol AS-D chloroacetate esterase activity at 32.3 uM after 4 days; assay type: functional; in short: as §6
[36] = Cytotoxicity against human U373 cells; assay type: functional, U-373MG ATCC; conditions: U373 MG, read-out: ED50; in short: as §1
[37] = system: Platelet; assay: Antiplatelet activity against rabbit platelet assessed as inhibition of arachidonic acid-induced platelet aggregation at 100 ug/ml; assay type: functional; conditions: Oryctolagus cuniculus
[38] = system: HL-60; assay: Induction of terminal cell differentiation in human HL60 cells assessed as cell viability at 16.2 uM by trypan blue exclusion method; assay type: functional; conditions: read-out: Activity; in short: as §5
[39] = Cytotoxicity against human multidrug-resistant KBV1 cells in presence of vinblastine; assay type: functional; conditions: KB-V1, read-out: ED50 (the source's name); in short: as §1
[40] = system: ZR-75-1; assay: Cytotoxicity against human ZR-75-1 cells; assay type: functional; conditions: ZR-75-1, read-out: ED50; in short: as §1
[41] = system: HL-60; assay: Induction of cell differentiation in human HL60 cells assessed as alpha naphthyl esterase activity at 32.3 uM after 4 days; assay type: functional; in short: as §2

Q: What does the source list for `CC(C)=CCCC1(C)C=Cc2c(c3ccccc3n(C)c2=O)O1` (centres undefined)?
A: EC50 [1]: 28.8 µM; Activity [2]: 4.5%; EC50 [3]: 18.7 µM; Activity [4]: 8%; EC50 [5]: 21.3 µM; Activity [6]: 3.5%; EC50 [7]: 28.8 µM; Activity [8]: 5.5%; Activity [9]: Toxic; viability at 32.3 µM [10]: 78%; viability at 64.6 µM [11]: 9%; Activity [12]: 6.5%; Activity [13]: 0%; Activity [14]: 7.4%; Activity [15]: 5.5%; Activity [16]: 5%; Activity [17]: inactive; viability at 8.1 µM [18]: 95%; EC50 [19]: 28.8 µM; Activity [20]: 0%; EC50 [21]: 28.4 µM; viability at 4 µM [22]: 98%; EC50 [23]: 28.8 µM; EC50 [24]: 15.2 µM; Activity [25]: 0%; Activity [26]: Toxic; Activity [27]: 15.4%; EC50 [28]: 5.2 µM; Activity [29]: 0%; Activity [30]: 9%; Activity [31]: inactive; EC50 [32]: 30.4 µM; Activity [33]: Toxic; Activity [34]: Toxic; Activity [35]: 14.5%; EC50 [36]: 17.1 µM; Activity [37]: inactive; viability at 16.2 µM [38]: 93%; EC50 [39]: 6.5 µM; EC50 [40]: 10 µM; Activity [41]: 24.3%

Q: Which results are given for `COc1ccc2c(c1OC)C(CC1(C)C=Cc3c(c4cccc(OC)c4n(C)c3=O)O1)N(C)c1c-2ccc2cc3c(cc12)OCO3` (centres undefined)?
A: Activity [17]: inactive; Activity [31]: inactive; Activity [37]: inactive
